One may read the IC50 as the point on the concentration scale where inhibition reaches its midpoint.

What all share (format): functional, cell-based
Assay [1] has as its system A549. Nature of the assay: Cytotoxicity against human A549 cells after 72 hrs by SRB assay. (Sulforhodamine B stains cellular protein and so reports cell mass.)
For assay [2], the system named is KB. Nature of the assay: Cytotoxicity against human KB cells after 72 hrs by SRB assay.
A short description of assay [3]: Cytotoxicity against human KBVIN cells after 72 hrs by SRB assay. A digest of the protocol:
(§1)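 Cells grown in RPMI-1640 with 2 mM L-glutamine, 25 mM HEPES, 10% heat-inactivated FBS, penicillin/streptomycin and amphotericin B, 5% CO2. Seeded at 4.0–7.5 × 10^3 cells/well into medium containing graded sample concentrations, 72 h at 37 °C. Fixed with 10% TCA for 30 min, stained 0.04% SRB for 30 min, dye solubilized in 10 mM Tris base, absorbance at 515 nm. Triplicate runs with duplicate samples, mean IC50 ± SD.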

Assay [4] has as its system MDA-MB-231. Nature of the assay: Cytotoxicity against human MDA-MB-231 cells after 72 hrs by SRB assay. A digest of the protocol: as §1

Consider `CC[C@@]1(OC(=O)CN/C(CCOC2CC(C)(C)N([O])C(C)(C)C2)=N/S(=O)(=O)c2ccc3ccccc3c2)C(=O)OCc2c1cc1n(c2=O)Cc2cc3ccccc3nc2-1`, for which the IC50 in assay [1] came to 480 nM; in assay [2] it was 580 nM; in assay [3] (kbvin), 330 nM; in assay [4], 610 nM.
As to `CC[C@@]1(OC(=O)CN/C(CCOC2CC(C)(C)N([O])C(C)(C)C2)=N/S(=O)(=O)c2ccc(C)cc2)C(=O)OCc2c1cc1n(c2=O)Cc2cc3ccccc3nc2-1`, the IC50 in assay [1] came to 76 nM; in assay [2], 210 nM; in assay [3] (kbvin), 110 nM; in assay [4], 450 nM.
The like results for `CC[C@@]1(OC(=O)[C@@H](C)N/C(CCOC2CC(C)(C)N([O])C(C)(C)C2)=N/S(=O)(=O)c2ccc(C)cc2)C(=O)OCc2c1cc1n(c2=O)Cc2cc3ccccc3nc2-1` were, in that order, 450 nM, 560 nM, 250 nM and 530 nM.
The like results for `CC[C@@]1(OC(=O)[C@H](N/C(CCOC2CC(C)(C)N([O])C(C)(C)C2)=N/S(=O)(=O)c2ccc(C)cc2)C(C)C)C(=O)OCc2c1cc1n(c2=O)Cc2cc3ccccc3nc2-1` were, in that order, more than 1000 nM, more than 1000 nM, more than 1000 nM and more than 1000 nM.
For `CC[C@@]1(OC(=O)CN/C(CCOC2CC(C)(C)N([O])C(C)(C)C2)=N/S(C)(=O)=O)C(=O)OCc2c1cc1n(c2=O)Cc2cc3ccccc3nc2-1`, in that order: 59 nM, 71 nM, 90 nM and 110 nM.
Turning to `CC[C@@]1(OC(=O)CN/C(CCOC2CC(C)(C)N([O])C(C)(C)C2)=N/S(=O)(=O)CC)C(=O)OCc2c1cc1n(c2=O)Cc2cc3ccccc3nc2-1`, the IC50 in assay [1] was found to be 55 nM; in assay [2], 59 nM; in assay [3] (kbvin), 57 nM; in assay [4] it was 80 nM.
As to `CCCCS(=O)(=O)/N=C(\CCOC1CC(C)(C)N([O])C(C)(C)C1)NCC(=O)O[C@]1(CC)C(=O)OCc2c1cc1n(c2=O)Cc2cc3ccccc3nc2-1`, the IC50 in assay [1] was found to be 62 nM; in assay [2], 75 nM; in assay [3] (kbvin), 95 nM; in assay [4] it was 230 nM.
The like results for `CC[C@@]1(OC(=O)CN/C(CCOC2CC(C)(C)N([O])C(C)(C)C2)=N/S(=O)(=O)c2ccc(OC)cc2)C(=O)OCc2c1cc1n(c2=O)Cc2cc3ccccc3nc2-1` were, in that order, 81 nM, 110 nM, 96 nM and 270 nM.
For `CC[C@@]1(OC(=O)CN/C(CCOC2CC(C)(C)N([O])C(C)(C)C2)=N/S(=O)(=O)c2ccc(Cl)cc2)C(=O)OCc2c1cc1n(c2=O)Cc2cc3ccccc3nc2-1`, in that order: 63 nM, 73 nM, 84 nM and 190 nM.
The like results for `CC[C@@]1(OC(=O)CN/C(CCOC2CC(C)(C)N([O])C(C)(C)C2)=N/S(=O)(=O)c2ccc(F)cc2)C(=O)OCc2c1cc1n(c2=O)Cc2cc3ccccc3nc2-1` were, in that order, 86 nM, 120 nM, 100 nM and 270 nM.
For `CC[C@@]1(OC(=O)CN/C(CCOC2CC(C)(C)N([O])C(C)(C)C2)=N/S(=O)(=O)c2ccc([N+](=O)[O-])cc2)C(=O)OCc2c1cc1n(c2=O)Cc2cc3ccccc3nc2-1`, the IC50 turned out to be 58 nM in assay [1], 59 nM in assay [2], 72 nM in assay [3] (kbvin) and 100 nM in assay [4].
The like results for `CC[C@@]1(OC(=O)[C@@H](CC(C)C)N/C(CCOC2CC(C)(C)N([O])C(C)(C)C2)=N/S(=O)(=O)c2ccc(C)cc2)C(=O)OCc2c1cc1n(c2=O)Cc2cc3ccccc3nc2-1` were, in that order, 610 nM, 700 nM, 740 nM and 840 nM.
In the case of `CCC(C)[C@@H](N/C(CCOC1CC(C)(C)N([O])C(C)(C)C1)=N/S(=O)(=O)c1ccc(C)cc1)C(=O)O[C@]1(CC)C(=O)OCc2c1cc1n(c2=O)Cc2cc3ccccc3nc2-1` (stereo partly specified), the concentration for half-maximal inhibition (IC50) in assay [1], in assay [2], in assay [3] (kbvin) and in assay [4] was more than 1000 nM in each case.
Take `CC[C@@]1(OC(=O)[C@@H](Cc2ccccc2)N/C(CCOC2CC(C)(C)N([O])C(C)(C)C2)=N/S(=O)(=O)c2ccc(C)cc2)C(=O)OCc2c1cc1n(c2=O)Cc2cc3ccccc3nc2-1`: the IC50 in assay [1] is 170 nM; in assay [2], 310 nM; in assay [3] (kbvin) it was 100 nM; in assay [4] it was 500 nM.
For `CC[C@@]1(OC(=O)CN/C(CCOC2CC(C)(C)N([O])C(C)(C)C2)=N/S(=O)(=O)c2cccs2)C(=O)OCc2c1cc1n(c2=O)Cc2cc3ccccc3nc2-1`, in that order: 63 nM, 63 nM, 83 nM and 110 nM.
For `CC[C@@]1(OC(=O)CN/C(CCOCC2CC(C)(C)N([O])C(C)(C)C2)=N/S(=O)(=O)c2ccc(C)cc2)C(=O)OCc2c1cc1n(c2=O)Cc2cc3ccccc3nc2-1`, in that order: 62 nM, 80 nM, 84 nM and 91 nM.
Consider `CC[C@@]1(OC(=O)CN/C(CCOCC2=CC(C)(C)N([O])C2(C)C)=N/S(C)(=O)=O)C(=O)OCc2c1cc1n(c2=O)Cc2cc3ccccc3nc2-1`, for which the IC50 in assay [1] was found to be 62.9 nM; in assay [2], 82.3 nM; in assay [3] (kbvin) it was 83.4 nM; in assay [4], 103 nM.
Consider `CC[C@@]1(OC(=O)CN/C(CCOCC2=CC(C)(C)N([O])C2(C)C)=N/S(=O)(=O)c2ccc(C)cc2)C(=O)OCc2c1cc1n(c2=O)Cc2cc3ccccc3nc2-1`, for which the concentration for half-maximal inhibition (IC50) in assay [1] was determined as 74 nM; in assay [2] it was 91 nM; in assay [3] (kbvin), 94 nM; in assay [4], 120 nM.
Regarding `CC[C@@]1(OC(=O)CN/C(CCOCC2=CC(C)(C)N([O])C2(C)C)=N/S(=O)(=O)c2ccc(OC)cc2)C(=O)OCc2c1cc1n(c2=O)Cc2cc3ccccc3nc2-1`, the IC50 in assay [1] is 90 nM; in assay [2] it was 130 nM; in assay [3] (kbvin) it was 150 nM; in assay [4], 180 nM.
For `CC[C@@]1(OC(=O)CN/C(CCOCC2=CC(C)(C)N([O])C2(C)C)=N/S(=O)(=O)c2ccc(F)cc2)C(=O)OCc2c1cc1n(c2=O)Cc2cc3ccccc3nc2-1`, in that order: 77 nM, 120 nM, 95 nM and 140 nM.
Turning to `CC[C@@]1(O)C(=O)OCc2c1cc1n(c2=O)Cc2cc3c(CN(C)C)c(O)ccc3nc2-1` [TOPOTECAN], the IC50 in assay [3] (Homo sapiens, KBVIN, 72 h) was 400 nM.

These data come from ChEMBL document CHEMBL3351902, “Design and synthesis of novel spin-labeled camptothecin derivatives as potent cytotoxic agents” (Bioorg Med Chem, 2014).
